Results from ChEMBL document CHEMBL1148922, “Triterpenoids from Brazilian Ilex species and their in vitro antitrypanosomal activity” (J Nat Prod, 2004).

Assays:
Trypanosoma brucei = test: Antitrypanosomal activity against Trypanosoma brucei S427 by microdilution method; format: functional, organism-based
Summary of the method: (§1)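 In vitro test run by the WHO procedure, using serial microdilution in a 96-well microtiter integrated system.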

Trypanosoma cruzi = test: Antitrypanosomal activity against Trypanosoma cruzi Tulahuen CL2 by microdilution method; format: functional, organism-based; summary of the method: as §1

SMILES | IC50 (Trypanosoma brucei) | IC50 (Trypanosoma cruzi)
C[C@H]1CC[C@]2(C(=O)O)CC[C@]3(C)C(=CC[C@@H]4[C@@]5(C)CC[C@H](O[C@@H]6OC[C@H](O)[C@H](O)[C@H]6O)[C@](C)(CO)[C@@H]5CC[C@]43C)[C@@H]2[C@]1(C)O [BREVICUSPISAPONIN 1] | > 32 µM | > 32 µM
C[C@H]1CC[C@]2(C(=O)O)CC[C@]3(C)C(=CC[C@@H]4[C@@]5(C)CC[C@H](O[C@@H]6OC[C@H](O)[C@H](O)[C@H]6O)C(CO)(CO)[C@@H]5CC[C@]43C)[C@@H]2[C@]1(C)O [BREVICUSPISAPONIN 2] | 16 µM | > 32 µM
C[C@H]1[C@H](C)CC[C@]2(C(=O)O[C@@H]3O[C@H](CO[C@@H]4O[C@H](CO)[C@@H](O)[C@H](O)[C@H]4O)[C@@H](O)[C@H](O)[C@H]3O)CC[C@]3(C)C(=CC[C@@H]4[C@@]5(C)CC[C@H](O[C@@H]6OC[C@H](O)[C@H](O[C@@H]7O[C@H](CO)[C@@H](O)[C@H](O)[C@H]7O)[C@H]6O)C(C)(C)[C@@H]5CC[C@]43C)[C@H]12 [MATESAPONIN 3] | > 32 µM | > 32 µM
C[C@@H]1CC[C@]2(C(=O)O[C@@H]3O[C@H](CO)[C@@H](O)[C@H](O)[C@H]3O)CC[C@]3(C)C(=CC[C@@H]4[C@@]5(C)CC[C@H](O[C@@H]6OC[C@H](O)[C@H](O[C@@H]7O[C@H](CO)[C@@H](O)[C@H](O)[C@H]7O)[C@H]6O)C(C)(C)[C@@H]5CC[C@]43C)[C@@H]2[C@]1(C)O [ILEKUDINOSIDE E] | > 32 µM | > 32 µM
C[C@H]1[C@H](C)CC[C@]2(C(=O)O[C@@H]3O[C@H](CO[C@@H]4O[C@H](CO)[C@@H](O)[C@H](O)[C@H]4O)[C@@H](O)[C@H](O)[C@H]3O)CC[C@]3(C)C(=CC[C@@H]4[C@@]5(C)CC[C@H](O[C@@H]6OC[C@H](O)[C@H](O[C@@H]7O[C@H](CO)[C@@H](O)[C@H](O)[C@H]7O)[C@H]6O[C@@H]6O[C@@H](C)[C@H](O)[C@@H](O)[C@H]6O)C(C)(C)[C@@H]5CC[C@]43C)[C@H]12 [MATESAPONIN 4] | > 32 µM | > 32 µM
CC1(C)CC[C@]2(C(=O)O[C@@H]3O[C@H](CO)[C@@H](O)[C@H](O)[C@H]3O)CC[C@]3(C)C(=CC[C@@H]4[C@@]5(C)CC[C@H](O[C@@H]6O[C@H](CO)[C@H](O)[C@H](O)[C@H]6O[C@@H]6O[C@H](CO)[C@@H](O)[C@H](O)[C@H]6O)C(C)(C)[C@@H]5CC[C@]43C)[C@@H]2C1 | > 32 µM | > 32 µM
CC1(C)CC[C@]2(C(=O)O)CC[C@]3(C)C(=CC[C@@H]4[C@@]5(C)CC[C@H](O[C@@H]6O[C@H](CO)[C@H](O)[C@H](O)[C@H]6O[C@@H]6O[C@H](CO)[C@@H](O)[C@H](O)[C@H]6O)C(C)(C)[C@@H]5CC[C@]43C)[C@@H]2C1 | 4 µM | 10 µM
CC1CS(=O)(=O)CCN1/N=C/c1ccc([N+](=O)[O-])o1 (configuration not stated) [NIFURTIMOX] |  | 0.39 µM
C[C@H]1[C@H](C)CC[C@]2(C(=O)O[C@@H]3O[C@H](CO)[C@@H](O)[C@H](O)[C@H]3O)CC[C@]3(C)C(=CC[C@@H]4[C@@]5(C)CC[C@H](O[C@@H]6OC[C@H](O)[C@H](O[C@@H]7O[C@H](CO)[C@@H](O)[C@H](O)[C@H]7O)[C@H]6O)C(C)(C)[C@@H]5CC[C@]43C)[C@H]12 [MATESAPONIN 1] | > 32 µM | > 32 µM

The next lines start with the values.

IC50 (Trypanosoma brucei) | IC50 (Trypanosoma cruzi) | SMILES
4 µM | 4 µM | C[C@H]1[C@H](C)CC[C@]2(C(=O)O)CC[C@]3(C)C(=CC[C@@H]4[C@@]5(C)CC[C@H](O)C(C)(C)[C@@H]5CC[C@]43C)[C@H]12 [URSOLIC ACID]
> 32 µM | > 32 µM | C[C@@H]1CC[C@]2(C(=O)O[C@@H]3O[C@H](CO)[C@@H](O)[C@H](O)[C@H]3O)CC[C@]3(C)C(=CC[C@@H]4[C@@]5(C)CC[C@H](O)[C@@](C)(CO)[C@@H]5CC[C@]43C)[C@@H]2[C@]1(C)O [PEDUNCULOSIDE]
17 µM | > 32 µM | CC(=O)O[C@H]1CC[C@]2(C)[C@H]3CC=C4[C@@H]5[C@@H](C)[C@H](C)CC[C@]5(C(=O)O)CC[C@@]4(C)[C@]3(C)CC[C@H]2C1(C)C [O-ACETYLURSOLIC ACID]
> 32 µM | > 32 µM | CC(=O)OC[C@H]1O[C@@H](OC(=O)[C@]23CC[C@@H](C)[C@@](C)(OC(C)=O)[C@H]2C2=CC[C@@H]4[C@@]5(C)CC[C@H](O[C@@H]6OC[C@H](OC(C)=O)[C@H](O[C@@H]7O[C@H](COC(C)=O)[C@@H](OC(C)=O)[C@H](OC(C)=O)[C@H]7OC(C)=O)[C@H]6OC(C)=O)C(C)(C)[C@@H]5CC[C@@]4(C)[C@]2(C)CC3)[C@H](OC(C)=O)[C@@H](OC(C)=O)[C@@H]1OC(C)=O [PERACETYL ILEXOSIDE II]
> 32 µM | > 32 µM | C[C@H]1[C@H](C)CC[C@]2(CO)CC[C@]3(C)C(=CC[C@@H]4[C@@]5(C)CC[C@H](O)C(C)(C)[C@@H]5CC[C@]43C)[C@H]12 [UVAOL]
